# Experimental data as given in article PMC3517974 (ChemMedChem, 2009).
# What was measured:
# [1] = In vitro stability in rat liver S9 fraction with NADPH-regenerating system; assay type: in vitro ADME; details: for log kS9: hydrolysis constant in rat liver S9 fraction
# In short: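 S9 came from male Wistar rat liver (250–300 g), perfused with ice-cold 0.15 M KCl, homogenized 20% w/v in 0.01 M PBS pH 7.4, and spun at 9,000g. It was preincubated 5 min at 37 °C with NADPH-regenerating system (2 mM NADP+, 10 mM G6P, 0.4 U/mL G6PDH, 5 mM MgCl2), 2 mg/mL protein. Test compound was added at 1 µM (1% DMSO). Aliquots were acetonitrile-quenched and analyzed by RP-HPLC; t1/2 from pseudo-first-order constants, mean±SD of three.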
# [2] = assay type: in vitro ADME, rat; details: for log kplasma: hydrolysis constant in rat plasma
SMILES,stability in rat liver S9 relative to regio isomer 1 [1] [fold],log kS9 [1],log kplasma [2],"half-life at 1 μM ([1]; male, Wistar, rat, liver S9 fraction, pH 7.4, half-life in rat liver S9 fraction, in vitro oxidative metabolism) [h]","t1/2,inhib in rat plasma ([2]; coincubation with esterase inhibitor paraoxon 1 mM) [h]"
"O=C(NC1CCCCC1)Oc1ccc(-c2ccccc2)cc1 [Compound 12, Cyclohexylcarbamic acid biphenyl-4-yl ester]",3,−1.44,−1.50,–,–
"O=C(NC1CCCCC1)Oc1ccc2ccccc2c1 [Compound 13, Cyclohexylcarbamic acid naphthalen-2-yl ester]",–,−0.86,−1.57,–,–
"CCCCNC(=O)Oc1ccc(OCc2ccccc2)cc1 [Compound 8, n-Butylcarbamic acid 4-benzyloxyphenyl ester]",–,−1.00,−2.68,–,–
"NC(=O)c1cccc(-c2cccc(OC(=O)NC3CCCCC3)c2)c1 [Compound 9, cyclohexylcarbamic acid 3′-carbamoylbiphenyl-3-yl ester]",–,−1.93,−1.68,~1,–
O=C(NC1CCCCC1)Oc1cccc(-c2ccccc2)c1 [Compound 1],–,−0.94,−1.79,–,2.38
